According to ChEMBL document CHEMBL3792308, “Synthesis and Evaluation of 2,6-Modified Purine 2'-C-Methyl Ribonucleosides as Inhibitors of HCV Replication” (ACS Med Chem Lett, 2016):
The source made the active and inactive calls. The calls are words filed in the database; no cut-off is given here.

Tests used:
Hepatitis C virus = assay: Antiviral activity against HCV infected in HuH7 Clone B cells assessed as inhibition of viral replication after 5 days by RT-PCR method; assay type: functional, organism-based, Hepacivirus hominis; settings: 120 h
Method in brief: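 Huh7 cells carrying a subgenomic HCV replicon; HCV RNA extracted and amplified to measure replication inhibition. Tested up to 10 μM, and EC50 and EC90 are reported.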

[1] = Cytotoxicity against human PBMC after 6 days by trypan blue exclusion assay; assay type: cell-based; settings: PBMC (peripheral blood mononuclear cells)
[2] = Cytotoxicity against human CEM cells after 6 days by trypan blue exclusion assay; assay type: cell-based; settings: CEM (CCRF-CEM) cells
[3] = Cytotoxicity against African green monkey Vero cells after 3 days by hemocytometry; assay type: cell-based; settings: chlorocebus sabaeus
[4] = Cytotoxicity against human HuH7 cells infected with HCV assessed as reduction in cellular rRNA level after 96 hrs by qRT-PCR analysis; assay type: cell-based, Huh-7
Method in brief: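 Huh7 toxicity was read in the same wells as the replicon assay, by extracting and amplifying cellular rRNA alongside HCV RNA.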

[5] = Drug metabolism in human HuH7 cells assessed as 2'-beta-C-methylguanosine-5'-triphosphate formation at 50 uM after 4 hrs by LC-MS/MS analysis; assay type: ADME, cell-based; settings: huh-7, 4 h
Method in brief: (§1)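 Huh7 cells incubated with 50 μM compound for 4 h at 37 °C, then washed with phosphate-buffered saline. Intracellular metabolites extracted with 70% ice-cold methanol in water and identified by LC–MS/MS, with nucleoside mono-, di- and triphosphate levels quantified.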

[6] = Drug level in human HuH7 cells treated with 2-Amino-6-[N-(t-butyloxycarbonyl)aminoxy]-9H-(2'-C-methyl-beta-D-ribofuranosyl)-purine at 50 uM after 4 hrs by LC-MS/MS analysis; assay type: ADME, cell-based; settings: huh-7, 4 h; method in brief: as §1
[7] = Drug level in human HuH7 cells treated with Ethyl((((2R,3S,4R,5R)-5-(2-amino-6-(((tert-butoxycarbonyl)amino)oxy)-9H-purin-9-yl)-3,4-dihydroxy-4-methyltetrahydrofuran-2-yl)methoxy)(phenoxy)phosphoryl)-Lalaninate at 50 uM after 4 hrs by LC-MS/MS analysis; assay type: ADME, cell-based; settings: huh-7, 4 h; method in brief: as §1
[8] = Drug metabolism in human HuH7 cells assessed as nucleoside monophosphate derivative formation at 50 uM after 4 hrs by LC-MS/MS analysis; assay type: ADME, cell-based; settings: huh-7, 4 h; method in brief: as §1
[9] = Drug metabolism in human HuH7 cells assessed as nucleoside diphosphate derivative formation at 50 uM after 4 hrs by LC-MS/MS analysis; assay type: ADME, cell-based; settings: huh-7, 4 h; method in brief: as §1
[10] = Drug metabolism in human HuH7 cells assessed as nucleoside triphosphate derivative formation at 50 uM after 4 hrs by LC-MS/MS analysis; assay type: ADME, cell-based; settings: huh-7, 4 h; method in brief: as §1
[11] = Drug metabolism in human HuH7 cells assessed as formation of ((2R,3R,4R,5R)-5-(6-amino-2-fluoro-9H-purin-9-yl)-3,4-dihydroxy-4-methyltetrahydrofuran-2-yl)methyl tetrahydro triphosphate at 50 uM after 4 hrs by LC-MS/MS analysis; assay type: ADME, cell-based; settings: huh-7, 4 h; method in brief: as §1
[12] = Inhibition of HCV C-terminal his-tagged NS5B delta21 RNA dependent RNA polymerase assessed as inhibition of full-length 20mer RNA product formation after 120 mins by PAGE method in presence of 32P-radiolabeled GpG primer; set-up: species or system Hepacivirus hominis
Method in brief: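 HCV NS5B polymerase RNA synthesis on a 20mer RNA template, run with increasing triphosphate concentrations up to 100 μM. Products resolved to follow incorporation and pausing sites opposite template uridines.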

Homo sapiens = species on record: Homo sapiens; assay: Inhibition of host RNA polymerase 2 (unknown origin) up to 100 uM
Method in brief: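 Host RNA polymerase II was tested with nucleoside triphosphate up to 100 μM. α-Amanitin served as the positive control.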

[13] = target: DNA-directed RNA polymerase, mitochondrial (Homo sapiens) (UniProt O00411); assay: Activity at human mitochondrial RNA polymerase assessed as compound incorporation into RNA up to 100 uM relative to ATP
Method in brief: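 Human mitochondrial RNA polymerase (POLRMT) incorporation of nucleoside triphosphate, tested up to 100 μM and expressed as percent incorporation normalized to ATP.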

[14] = Drug level in human HuH7 cells treated with (2R,3R,4R,5R)-2-(6-amino-2-fluoro-9H-purin-9-yl)-5-(hydroxymethyl)-3-methyltetrahydrofuran-3,4-diol at 50 uM after 4 hrs by LC-MS/MS analysis; assay type: ADME, cell-based; settings: huh-7, 4 h; method in brief: as §1
[15] = Drug level in human HuH7 cells treated with Ethyl((((2R,3R,4R,5R)-5-(6-amino-2-fluoro-9H-purin-9-yl)-3,4-dihydroxy-4-methyltetrahydrofuran-2-yl)methoxy)(phenoxy)phosphoryl)-L-alaninate at 50 uM after 4 hrs by LC-MS/MS analysis; assay type: ADME, cell-based; settings: huh-7, 4 h; method in brief: as §1
[16] = Inhibition of host RNA polymerase 2 (unknown origin); set-up: species or system Homo sapiens
Method in brief: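 Host RNA polymerase II inhibition assay with the nucleoside triphosphate tested at concentrations up to 100 μM. α-Amanitin was included as the positive control.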

DNA-directed RNA polymerase, mitochondrial (Homo sapiens), sequence (O00411 whole entry): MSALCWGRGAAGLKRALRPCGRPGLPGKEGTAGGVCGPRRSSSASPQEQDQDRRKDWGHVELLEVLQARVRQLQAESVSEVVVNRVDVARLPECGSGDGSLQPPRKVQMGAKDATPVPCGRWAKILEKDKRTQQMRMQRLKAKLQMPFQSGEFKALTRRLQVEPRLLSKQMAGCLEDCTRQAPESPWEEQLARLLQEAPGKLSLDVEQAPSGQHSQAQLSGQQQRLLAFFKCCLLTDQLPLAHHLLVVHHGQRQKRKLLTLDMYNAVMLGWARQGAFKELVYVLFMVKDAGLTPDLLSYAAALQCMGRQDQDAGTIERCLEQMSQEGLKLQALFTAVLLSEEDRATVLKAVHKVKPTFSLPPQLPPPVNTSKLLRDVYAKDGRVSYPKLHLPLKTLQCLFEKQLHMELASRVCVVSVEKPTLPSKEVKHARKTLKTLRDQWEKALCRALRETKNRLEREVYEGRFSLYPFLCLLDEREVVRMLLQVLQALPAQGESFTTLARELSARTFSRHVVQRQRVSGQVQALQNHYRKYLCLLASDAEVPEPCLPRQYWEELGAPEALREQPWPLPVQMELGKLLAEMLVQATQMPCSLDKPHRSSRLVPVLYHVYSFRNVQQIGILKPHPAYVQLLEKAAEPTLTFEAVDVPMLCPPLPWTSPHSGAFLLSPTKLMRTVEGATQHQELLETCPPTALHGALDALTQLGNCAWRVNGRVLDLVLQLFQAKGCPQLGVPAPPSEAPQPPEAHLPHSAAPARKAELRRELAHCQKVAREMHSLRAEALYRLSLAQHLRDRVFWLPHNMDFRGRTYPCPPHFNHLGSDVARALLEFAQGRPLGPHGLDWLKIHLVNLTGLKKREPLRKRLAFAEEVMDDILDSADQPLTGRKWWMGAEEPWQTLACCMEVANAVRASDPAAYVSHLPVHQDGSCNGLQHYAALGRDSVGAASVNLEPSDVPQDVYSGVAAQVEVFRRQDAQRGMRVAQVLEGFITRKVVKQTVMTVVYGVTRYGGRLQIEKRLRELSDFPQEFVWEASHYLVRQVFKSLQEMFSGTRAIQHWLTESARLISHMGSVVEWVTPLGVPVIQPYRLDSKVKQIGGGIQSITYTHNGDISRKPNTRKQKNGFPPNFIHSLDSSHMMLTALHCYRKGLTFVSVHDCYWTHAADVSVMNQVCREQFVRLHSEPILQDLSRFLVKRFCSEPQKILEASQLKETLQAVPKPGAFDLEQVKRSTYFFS

| Structure (SMILES) | EC50 (Hepatitis C virus) | EC90 (Hepatitis C virus) | CC50 at 144 h [1] | CC50 at 144 h [2] | CC50 at 72 h [3] | CC50 at 96 h [4] | also measured |
| --- | --- | --- | --- | --- | --- | --- | --- |
| C[C@@]1(O)[C@H](O)[C@@H](COP(=O)(O)OP(=O)(O)OP(=O)(O)O)O[C@H]1n1cnc2c(=O)[nH]c(N)nc21 [INX-09114] |  |  |  |  |  |  | Drug metabolism [6]: metabolite_detected; Drug metabolism [7]: metabolite_detected |
| CC(C)(C)OC(=O)NOc1nc(N)nc2c1ncn2[C@@H]1O[C@H](CO)[C@@H](O)[C@@]1(C)O | 0.9 µM | 8.4 µM | > 100 µM | > 100 µM | > 100 µM | > 10 µM | Drug metabolism [5]: metabolite_detected |
| C[C@@]1(O)[C@H](O)[C@@H](COP(=O)(O)OP(=O)(O)OP(=O)(O)O)O[C@H]1n1cnc2c(N)nc(F)nc21 |  |  |  |  |  |  | Ki [12]: 32 µM; inhibition (Homo sapiens): inactive; Activity [13]: 11%; Drug metabolism [14]: metabolite_detected; Drug metabolism [15]: metabolite_detected |
| CC[C@H](C)[C@@H]1NC(=O)CNC(=O)[C@@H]2Cc3c([nH]c4cc(O)ccc34)[S+]([O-])C[C@H](NC(=O)CNC1=O)C(=O)N[C@@H](CC(N)=O)C(=O)N1C[C@H](O)C[C@H]1C(=O)N[C@@H]([C@@H](C)[C@@H](O)CO)C(=O)N2 (some centres undefined) |  |  |  |  |  |  | IC50 [16]: 0.0025 µM |
| C[C@@]1(O)[C@H](O)[C@@H](CO)O[C@H]1n1cnc2c(N)nc(F)nc21 | > 10 µM | > 10 µM | > 100 µM | > 100 µM | > 100 µM | > 10 µM | Drug metabolism [11]: metabolite_detected |

Second part, led by results:

| EC50 (Hepatitis C virus) | EC90 (Hepatitis C virus) | Structure (SMILES) | CC50 at 144 h [1] | CC50 at 144 h [2] | CC50 at 72 h [3] | CC50 at 96 h [4] | also measured |
| --- | --- | --- | --- | --- | --- | --- | --- |
| 0.3 µM | 0.9 µM | CCOC(=O)[C@H](C)NP(=O)(OC[C@H]1O[C@@H](n2cnc3c(ONC(=O)OC(C)(C)C)nc(N)nc32)[C@](C)(O)[C@@H]1O)Oc1ccccc1 (some centres undefined) | > 100 µM | 39 µM | > 100 µM | > 10 µM | Drug metabolism [5]: metabolite_detected |
| 2.7 µM | 8.3 µM | CCOC(=O)[C@H](C)NP(=O)(OC[C@H]1O[C@@H](n2cnc3c(N)nc(F)nc32)[C@](C)(O)[C@@H]1O)Oc1ccccc1 (some centres undefined) | > 100 µM | > 100 µM | > 100 µM | > 10 µM | Drug metabolism [8]: metabolite_detected; Drug metabolism [9]: metabolite_detected; Drug metabolism [10]: metabolite_detected; Drug metabolism [11]: metabolite_detected |
